Source: paper PMC3781598 (Pharmaceutical research, 2013)
Entries after “also recorded” stand apart in the source; their conditions may differ.

Key:
CYP2B6 = target: T1, CYP2B6 (Homo sapiens, UniProt P20813); test: Metabolic stability phenotyping with recombinantly expressed CYPs; format: in vitro ADME; conditions: recombinant CYP2B6, pH 7.4
T1 sequence (P20813 1-491): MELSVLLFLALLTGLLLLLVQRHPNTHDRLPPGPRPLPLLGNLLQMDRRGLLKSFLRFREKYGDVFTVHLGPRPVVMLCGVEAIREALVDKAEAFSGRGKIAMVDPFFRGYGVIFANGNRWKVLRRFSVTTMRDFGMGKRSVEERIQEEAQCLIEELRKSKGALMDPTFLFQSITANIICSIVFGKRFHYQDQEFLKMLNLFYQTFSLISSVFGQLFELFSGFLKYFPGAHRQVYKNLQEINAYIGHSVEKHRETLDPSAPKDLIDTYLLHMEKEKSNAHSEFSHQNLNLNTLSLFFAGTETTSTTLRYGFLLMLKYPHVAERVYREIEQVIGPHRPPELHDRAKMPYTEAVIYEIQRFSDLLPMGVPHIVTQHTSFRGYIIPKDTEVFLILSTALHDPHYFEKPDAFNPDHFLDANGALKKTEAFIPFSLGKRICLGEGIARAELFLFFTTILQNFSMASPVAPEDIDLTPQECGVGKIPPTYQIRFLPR
Summary of the method: (§1)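 Each recombinant human CYP at 100 pmol/ml with 1 μM test compound in potassium phosphate pH 7.4, 3.33 mM MgCl2. Prewarmed 10 min at 37 °C, then started with NADPH regenerating system; no-NADPH buffer controls. Aliquots at 0–45 min quenched in methanol with buspirone internal standard. MS peak-area ratios gave ln(ratio)-vs-time slope, converted to T1/2. Duplicates.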

human CYP2A6 [1] = target: T2, human CYP2A6 (Homo sapiens, UniProt P11509); test: Coumarin metabolism assay
T2 sequence (P11509 with tags, fused parts or gaps limits assumed): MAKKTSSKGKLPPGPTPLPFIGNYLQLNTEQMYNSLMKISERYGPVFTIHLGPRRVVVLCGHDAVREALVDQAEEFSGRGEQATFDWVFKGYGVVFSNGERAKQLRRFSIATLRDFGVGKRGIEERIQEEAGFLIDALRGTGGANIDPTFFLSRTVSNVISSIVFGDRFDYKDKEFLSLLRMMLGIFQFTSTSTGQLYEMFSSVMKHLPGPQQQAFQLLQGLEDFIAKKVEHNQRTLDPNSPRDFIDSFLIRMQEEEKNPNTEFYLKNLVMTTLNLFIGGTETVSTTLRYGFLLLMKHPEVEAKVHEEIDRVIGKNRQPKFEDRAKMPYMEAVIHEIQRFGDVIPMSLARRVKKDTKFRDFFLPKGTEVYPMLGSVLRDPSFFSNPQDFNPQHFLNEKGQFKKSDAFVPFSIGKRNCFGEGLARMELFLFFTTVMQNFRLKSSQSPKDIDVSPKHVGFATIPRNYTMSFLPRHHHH

human CYP2A6 [2] = target: T2, human CYP2A6; test: Spectral ligand binding assay; conditions: for Kd 2A6: spectral titration, ≥ = minimal Kd value
CYP2A6 / CYP2A13 = test: Coumarin metabolism assay; conditions: human, pH 7.4, probe coumarin (7-hydroxylation), Selectivity Ki (2A6)/ Ki (2A13), ratio of the CYP2A6 value to the CYP2A13 value
human CYP2A13 = target: T3, human CYP2A13 (Homo sapiens, UniProt Q16696); test: Coumarin metabolism assay
T3 sequence (Q16696 with tags, fused parts or gaps limits assumed): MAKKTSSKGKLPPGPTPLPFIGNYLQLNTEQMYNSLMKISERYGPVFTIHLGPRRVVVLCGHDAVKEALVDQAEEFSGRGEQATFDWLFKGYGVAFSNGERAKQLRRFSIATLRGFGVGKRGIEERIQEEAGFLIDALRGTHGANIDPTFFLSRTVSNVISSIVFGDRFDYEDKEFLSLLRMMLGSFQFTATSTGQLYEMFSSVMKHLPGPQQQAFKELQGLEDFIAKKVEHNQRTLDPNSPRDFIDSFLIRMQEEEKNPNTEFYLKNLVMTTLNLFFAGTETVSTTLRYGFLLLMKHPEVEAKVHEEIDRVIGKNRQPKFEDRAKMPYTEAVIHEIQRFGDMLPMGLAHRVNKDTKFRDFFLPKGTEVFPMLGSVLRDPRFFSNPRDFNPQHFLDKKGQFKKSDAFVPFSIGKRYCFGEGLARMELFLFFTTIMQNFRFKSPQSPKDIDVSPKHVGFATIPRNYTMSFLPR

genetic toxicity = test: Ames test; format: cell-based; conditions: compound concentrations 5-100 μM
[3] = Metabolic stability in lung microsomes; format: in vitro ADME; conditions: human lung microsomes, 1 μM, 20-minute incubation
Summary of the method: (§2)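 Pooled liver or lung microsomes (male B6C2F1 mouse, male Sprague-Dawley rat, human) at 1.0 mg protein/ml in 50 mM potassium phosphate pH 7.4, 3 mM MgCl2, 1 mM EDTA. […] Stopped at 0, 5, 10, 20 min with acetonitrile containing antipyrene, then LC/MS/MS. Single-exponential kel gave T1/2. CLint = kel × incubation volume/mg protein.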

CYP2D6 = CYP2D6 (Homo sapiens, UniProt P10635); test: Metabolic stability phenotyping with recombinantly expressed CYPs; format: in vitro ADME; conditions: recombinant CYP2D6, pH 7.4
Summary of the method: as §1

[4] = Metabolic stability in liver microsomes; format: in vitro ADME, human; conditions: for Percent Loss of Substrate / substrate remaining: human liver microsomes; for Percent Loss of Substrate: 1 μM, 20-minute incubation; for substrate remaining: at the end of 20 min; for half-life at 1 μM / microsomal CLint at 1 μM: human, liver microsomes, pH 7.4
Summary of the method: as §2

[5] = Metabolic stability in knockout mouse lung microsomes; format: in vitro ADME
Summary of the method: (§3)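 Microsomes from B6 Cyp2a(4/5)bgs-null (CYP2A/CYP2B knockout) or side-by-side wild-type mouse lung and liver, at 0.1 mg protein/ml. Buffer was 50 mM potassium phosphate pH 7.4, 3 mM MgCl2, 1 mM EDTA. […] Parent loss by LC/MS/MS. Single-exponential kel converted to T1/2; CLint = kel × volume/mg protein.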

[6] = Metabolic stability in knockout mouse liver microsomes; format: in vitro ADME
Summary of the method: as §3

[7] = Metabolic stability in wild type mouse liver microsomes; format: in vitro ADME; conditions: pH 7.4
Summary of the method: as §3

[8] = Metabolic stability in wild type mouse lung microsomes; format: in vitro ADME; conditions: pH 7.4
Summary of the method: as §3

[9] = B6 Cyp2a(4/5)bgs-Null, mouse, lung microsomes from knockout mice, pH 7.4
[10] = B6 Cyp2a(4/5)bgs-Null, mouse, liver microsomes from knockout mice, pH 7.4

Chain of CYP2D6 (P10635 whole entry): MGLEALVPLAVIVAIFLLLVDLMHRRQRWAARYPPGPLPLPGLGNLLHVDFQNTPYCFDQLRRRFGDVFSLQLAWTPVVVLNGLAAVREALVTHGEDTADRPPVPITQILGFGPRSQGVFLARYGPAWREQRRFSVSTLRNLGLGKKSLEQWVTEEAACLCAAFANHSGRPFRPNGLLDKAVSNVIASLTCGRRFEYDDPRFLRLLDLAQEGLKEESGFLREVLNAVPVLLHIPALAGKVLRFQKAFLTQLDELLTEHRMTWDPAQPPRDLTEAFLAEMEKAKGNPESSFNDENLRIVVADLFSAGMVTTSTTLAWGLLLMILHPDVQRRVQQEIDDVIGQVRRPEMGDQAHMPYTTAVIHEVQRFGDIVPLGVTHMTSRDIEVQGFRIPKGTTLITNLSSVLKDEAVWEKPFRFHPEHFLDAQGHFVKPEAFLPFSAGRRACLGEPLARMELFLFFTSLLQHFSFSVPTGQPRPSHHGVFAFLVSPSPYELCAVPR

Clc1ccccc1CN1CCOCC1 [Compound 3, 4-(2-chlorobenzyl)morpholine]
half-life at 1 μM (CYP2B6): < 5 min | Ki (human CYP2A6 [1]): ≥ 1000 µM | Kd 2A6 (human CYP2A6 [2]): No ^** Spectral Shift | selectivity ratio at 10 min (CYP2A6 / CYP2A13): ≥ 25 | Ki (human CYP2A13): 39.7 ± 4.3 µM | Ames test revertants (genetic toxicity): few or no revertants | Percent Loss of Substrate [3]: No Loss/No Loss | half-life at 1 μM (CYP2D6): 1.02 h | Percent Loss of Substrate [4]: 47.0% | substrate remaining [4]: 53% | half-life at 1 μM [4]: 0.382 h | microsomal CLint at 1 μM [4]: 30.3 µL/min/mg

Fc1cccc(Cl)c1CN1CCOCC1 [Compound 7, 4-(2-chloro-6-fluorobenzyl)morpholine]
increase in metabolic stability, transgenic vs wild type lung microsomes ([5]; 0.1 mg/ml protein): 5 fold | half-life at 1 μM [5, 9]: 11.2 h | microsomal CLint at 1 μM [5, 9]: 10.4 µL/min/mg | half-life at 1 μM (CYP2B6): < 5 min | Ki (human CYP2A6 [1]): 287 µM | spectral shift with 2A6 (human CYP2A6 [2]; follow-up titration of HTS hit, Figure 1D): no spectral shift | Kd 2A6 (human CYP2A6 [2]): did not cause a spectral shift; also recorded: No ^** Spectral Shift | increase in metabolic stability, transgenic vs wild type liver microsomes ([6]; 0.1 mg/ml protein): 1.7 fold | half-life at 1 μM [6, 10]: 2.12 h | microsomal CLint at 1 μM [6, 10]: 54.8 µL/min/mg | selectivity ratio at 10 min (CYP2A6 / CYP2A13): 7.5 | Ki (human CYP2A13): 38.1 µM | half-life at 1 μM [7]: 1.22 h | microsomal CLint at 1 μM [7]: 95.3 µL/min/mg | Ames test revertants (genetic toxicity): few or no revertants | Percent Loss of Substrate [3]: No Loss/No Loss | half-life at 1 μM (CYP2D6): 1.3 h | Percent Loss of Substrate [4]: 85.5% | substrate remaining [4]: 14% | half-life at 1 μM [4]: 0.127 h | microsomal CLint at 1 μM [4]: 91.4 µL/min/mg | half-life at 1 μM [8]: 2.07 h | microsomal CLint at 1 μM [8]: 55.7 µL/min/mg
